Results as given in ChEMBL document CHEMBL1137756, “Induction of apoptosis promoted by Bang52; a small molecule that downregulates Bcl-x(L)” (2009).
Activity calls are given as the source filed them. No cut-off for these calls is given here.

Legend:
[1] = tested on: TK6; experiment: Cytotoxicity against human TK6 cells expressing wild type p53; format: functional, cell-based
[2] = Cell cycle arrest in human TK6 cells expressing wild type p53 assessed as accumulation at sub-G0/G1 phase after 72 hrs by flow cytometry; format: functional, cell-based
In short: (§1)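 Cells exposed 72 h to vehicle or compound (0.1 μM doxorubicin or 25 μM others) and harvested. Washed twice in ice-cold PBS, then resuspended in hypotonic solution (50 μg/ml propidium iodide, 25 μg/ml RNase, 0.1% sodium citrate, 0.1% Triton X-100) and held 1.5 h at 4°C in the dark. Flow cytometry at 10,000 events per histogram; cell death taken as the sub-G0/G1 fraction.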

[3] = tested on: TK6; experiment: Induction of apoptosis in human TK6 cells expressing wild type p53 assessed as decrease in pro-caspase 3 level at 0.1 uM after 8 hrs by Western blot analysis; format: functional, cell-based
In short: (§2)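 Exposure for 8 h to vehicle, 0.1 μM doxorubicin or 25 μM test agents, followed by protein extraction. Western blots probed for cleaved PARP, caspase-3 and β-actin as loading reference.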

[4] = tested on: WTK1; experiment: Induction of apoptosis in human WTK1 cells expressing p53 M237I mutant assessed as increase in PARP cleavage at 0.1 uM after 8 hrs by Western blot analysis; format: functional, cell-based; in short: as §2
[5] = tested on: WTK1; experiment: Induction of p53 transcriptional activity in human WTK1 cells expressing p53 M237I mutant assessed as p21-Cip1/Waf1 expression at 0.1 uM after 8 hrs by Western blot analysis; format: functional, cell-based
In short: (§3)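 Exposure for 8 h to vehicle, 0.1 μM doxorubicin or 25 μM test agents, followed by protein extraction. Western blots probed for total p53, phospho-p53 (Ser15), p21cip1/Waf1 and β-actin.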

[6] = tested on: NH32; experiment: Induction of apoptosis in p53 deficient human NH32 cells assessed as decrease in pro-caspase 3 level at 0.1 uM after 8 hrs by Western blot analysis; format: functional, cell-based; in short: as §2
[7] = tested on: TK6; experiment: Induction of apoptosis in human TK6 cells expressing wild type p53 assessed as increase in PARP cleavage at 0.1 uM after 8 hrs by Western blot analysis; format: functional, cell-based; in short: as §2
[8] = tested on: NH32; experiment: Induction of apoptosis in p53 deficient human NH32 cells assessed as increase in PARP cleavage at 0.1 uM after 8 hrs by Western blot analysis; format: functional, cell-based; in short: as §2
[9] = tested on: WTK1; experiment: Induction of apoptosis in human WTK1 cells expressing p53 M237I mutant assessed as increase in cleaved caspase 3 level at 0.1 uM after 8 hrs by Western blot analysis; format: functional, cell-based; in short: as §2
[10] = tested on: TK6; experiment: Induction of p53 transcriptional activity in human TK6 cells expressing wild type p53 assessed as p21-Cip1/Waf1 expression at 25 uM after 8 hrs by Western blot analysis; format: functional, cell-based
In short: (§4)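 TK6 and WTK1 cells (NH32 also run) treated 8 h at 25 μM, vehicle or doxorubicin 0.1 μM. Extracts immunoblotted for p53, phospho-p53 (Ser15), p21cip1/Waf1 and β-actin.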

[11] = tested on: WTK1; experiment: Induction of p53 phosphorylation at Ser15 in human WTK1 cells expressing p53 M237I mutant at 0.1 uM after 8 hrs by Western blot analysis; format: functional, cell-based; in short: as §3
[12] = tested on: WTK1; experiment: Induction of p53 transcriptional activity in human WTK1 cells expressing p53 M237I mutant assessed as p21-Cip1/Waf1 expression at 25 uM after 8 hrs by Western blot analysis; format: functional, cell-based; in short: as §4
[13] = tested on: WTK1; experiment: Induction of apoptosis in human WTK1 cells expressing p53 M237I mutant assessed as decrease in pro-caspase 3 level at 0.1 uM after 8 hrs by Western blot analysis; format: functional, cell-based; in short: as §2
[14] = tested on: WTK1; experiment: Induction of p53 phosphorylation at Ser15 in human WTK1 cells expressing p53 M237I mutant at 25 uM after 8 hrs by Western blot analysis; format: functional, cell-based; in short: as §4
[15] = tested on: TK6; experiment: Induction of p53 transcriptional activity in human TK6 cells expressing wild type p53 assessed as p21-Cip1/Waf1 expression at 0.1 uM after 8 hrs by Western blot analysis; format: functional, cell-based; in short: as §3
[16] = Cell cycle arrest in p53 deficient human NH32 cells assessed as accumulation at sub-G0/G1 phase at 0.1 uM after 72 hrs by flow cytometry; format: functional, cell-based; in short: as §1
[17] = tested on: TK6; experiment: Induction of p53 phosphorylation at Ser15 in human TK6 cells expressing wild type p53 at 25 uM after 8 hrs by Western blot analysis; format: functional, cell-based; in short: as §4
[18] = Cell cycle arrest in human WTK1 cells expressing p53 M237I mutant assessed as accumulation at sub-G0/G1 phase at 0.1 uM after 72 hrs by flow cytometry; format: functional, cell-based; in short: as §1
[19] = tested on: TK6; experiment: Induction of p53 phosphorylation at Ser15 in human TK6 cells expressing wild type p53 at 0.1 uM after 8 hrs by Western blot analysis; format: functional, cell-based; in short: as §3
[20] = Cell cycle arrest in human TK6 cells expressing wild type p53 assessed as accumulation at sub-G0/G1 phase at 0.1 uM after 72 hrs by flow cytometry; format: functional, cell-based; in short: as §1
[21] = tested on: TK6; experiment: Induction of apoptosis in human TK6 cells expressing wild type p53 assessed as increase in cleaved caspase 3 level at 0.1 uM after 8 hrs by Western blot analysis; format: functional, cell-based; in short: as §2
[22] = tested on: NH32; experiment: Induction of apoptosis in p53 deficient human NH32 cells assessed as increase in cleaved caspase 3 level at 0.1 uM after 8 hrs by Western blot analysis; format: functional, cell-based; in short: as §2
[23] = Cell cycle arrest in human WTK1 cells expressing p53 M237I mutant assessed as accumulation at sub-G0/G1 phase at 25 uM after 72 hrs by flow cytometry; format: functional, cell-based
In short: (§5)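 B lymphoblast lines TK6 (wild-type p53), NH32 (p53−/−) and WTK1 (mutant p53) exposed 72 h to 25 μM against vehicle; doxorubicin 0.1 μM as p53-dependent control. Washed twice in ice-cold PBS, held 1.5 h at 4°C in the dark in hypotonic fluorochrome solution (50 μg/ml propidium iodide, 25 μg/ml RNase, 0.1% citrate, 0.1% Triton X-100). Sub-G0/G1 apoptotic percentage from 10,000 events per flow histogram.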

[24] = tested on: TK6; experiment: Induction of apoptosis in human TK6 cells expressing wild type p53 assessed as live cell population at 25 uM after 8 hrs using annexin-V and 7-ADD staining by flow cytometry; format: functional
In short: (§6)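 TK6 cells given 25 μM or vehicle for 8 h, washed twice in ice-cold PBS, stained with Annexin-V-PE plus 7-ADD. Flow cytometry assigned quadrant populations as percent of total cells. Histograms representative of three independent experiments.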

[25] = tested on: TK6; experiment: Induction of apoptosis in human TK6 cells expressing wild type p53 assessed as decrease in pro-caspase 3 level at 25 uM after 8 hrs by Western blot analysis; format: functional, cell-based
In short: (§7)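 TK6, NH32 and WTK1 cells treated 8 h with 25 μM or vehicle; doxorubicin 0.1 μM as comparator. Protein extracts analysed by Western blot probed for cleaved PARP, caspase-3 and β-actin.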

[26] = tested on: NH32; experiment: Induction of apoptosis in p53 deficient human NH32 cells assessed as increase in cleaved caspase 3 level at 25 uM after 8 hrs by Western blot analysis; format: functional, cell-based; in short: as §7
[27] = tested on: WTK1; experiment: Induction of apoptosis in human WTK1 cells expressing p53 M237I mutant assessed as decrease in pro-caspase 3 level at 25 uM after 8 hrs by Western blot analysis; format: functional, cell-based; in short: as §7
[28] = tested on: WTK1; experiment: Induction of apoptosis in human WTK1 cells expressing p53 M237I mutant assessed as increase in PARP cleavage at 25 uM after 8 hrs by Western blot analysis; format: functional, cell-based; in short: as §7
[29] = tested on: TK6; experiment: Induction of apoptosis in human TK6 cells expressing wild type p53 assessed as necrotic cell population at 25 uM after 8 hrs using annexin-V and 7-ADD staining by flow cytometry; format: functional; in short: as §6
[30] = tested on: TK6; experiment: Induction of apoptosis in human TK6 cells expressing wild type p53 assessed as depolarization of inner mitochondrial membrane potential at 25 uM after 8 hrs by flow cytometry relative to CCCP; format: functional, cell-based
In short: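 TK6 cells exposed 8 h to 25 μM, vehicle, or CCCP 100 μM as depolarisation control. Cells washed in ice-cold PBS and resuspended in PBS. Membrane potential read by flow cytometry as FL1 (JC-1 monomers) versus FL2 (aggregates) dual-parameter plots. Representative of three independent experiments.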

[31] = tested on: TK6; experiment: Induction of apoptosis in human TK6 cells expressing wild type p53 assessed as late stage apoptotic cell population at 25 uM after 8 hrs using annexin-V and 7-ADD staining by flow cytometry; format: functional; in short: as §6
[32] = Cell cycle arrest in p53 deficient human NH32 cells assessed as accumulation at sub-G0/G1 phase at 25 uM after 72 hrs by flow cytometry; format: functional, cell-based; in short: as §5
[33] = tested on: TK6; experiment: Induction of apoptosis in human TK6 cells expressing wild type p53 assessed as early stage apoptotic cell population at 25 uM after 8 hrs using annexin-V and 7-ADD staining by flow cytometry; format: functional; in short: as §6
[34] = tested on: TK6; experiment: Induction of apoptosis in human TK6 cells expressing wild type p53 assessed as reduction of Bcl-Xl level at 25 uM after 8 hrs by Western blot analysis; format: functional, cell-based
In short: (§8)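 TK6, NH32 and WTK1 cells exposed 8 h to 25 μM, vehicle, or doxorubicin 0.1 μM. Protein extracted and Bcl-xL level assessed by Western blot.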

[35] = tested on: NH32; experiment: Induction of apoptosis in p53 deficient human NH32 cells assessed as decrease in pro-caspase 3 level at 25 uM after 8 hrs by Western blot analysis; format: functional, cell-based; in short: as §7
[36] = tested on: WTK1; experiment: Induction of apoptosis in human WTK1 cells expressing p53 M237I mutant assessed as reduction of Bcl-Xl level at 25 uM after 8 hrs by Western blot analysis; format: functional, cell-based; in short: as §8
[37] = Cell cycle arrest in human TK6 cells expressing wild type p53 assessed as accumulation at sub-G0/G1 phase at 25 uM after 72 hrs by flow cytometry; format: functional, cell-based; in short: as §5
[38] = tested on: NH32; experiment: Induction of apoptosis in p53 deficient human NH32 cells assessed as reduction of Bcl-Xl level at 25 uM after 8 hrs by Western blot analysis; format: functional, cell-based; in short: as §8
[39] = tested on: TK6; experiment: Induction of apoptosis in human TK6 cells expressing wild type p53 assessed as increase in cleaved caspase 3 level at 25 uM after 8 hrs by Western blot analysis; format: functional, cell-based; in short: as §7
[40] = tested on: WTK1; experiment: Induction of apoptosis in human WTK1 cells expressing p53 M237I mutant assessed as increase in cleaved caspase 3 level at 25 uM after 8 hrs by Western blot analysis; format: functional, cell-based; in short: as §7
[41] = tested on: NH32; experiment: Induction of apoptosis in p53 deficient human NH32 cells assessed as increase in PARP cleavage at 25 uM after 8 hrs by Western blot analysis; format: functional, cell-based; in short: as §7
[42] = tested on: TK6; experiment: Induction of apoptosis in human TK6 cells expressing wild type p53 assessed as increase in PARP cleavage at 25 uM after 8 hrs by Western blot analysis; format: functional, cell-based; in short: as §7

Compound: NCCNC(=O)C(F)F
- Activity [1]: Not toxic
- Activity [2]: inactive

Compound: COc1cccc2c1C(=O)c1c(O)c3c(c(O)c1C2=O)C[C@@](O)(C(=O)CO)C[C@@H]3O[C@H]1C[C@H](N)[C@H](O)[C@H](C)O1
- Activity [3]: Active
- Activity [4]: Active
- Activity [5]: inactive
- Activity [6]: Active
- Activity [7]: Active
- Activity [8]: Active
- Activity [9]: Active
- Activity [10]: inactive
- Activity [11]: Active
- Activity [12]: inactive
- Activity [13]: Active
- Activity [14]: inactive
- Activity [15]: Active
- Activity [16]: inactive
- Activity [17]: inactive
- Activity [18]: inactive
- Activity [19]: Active
- Activity [20]: Active
- Activity [21]: Active
- Activity [22]: Active

Compound: O=C(CCNC(=O)C(F)F)c1ccccc1
- Activity [1]: Not toxic
- Activity [2]: inactive

Compound: O=C1C2CCN(CC2)C1(CO)CO
- Activity [23]: Active
- Activity [24]: 66.1%
- Activity [25]: inactive
- Activity [26]: inactive
- Activity [27]: inactive
- Activity [28]: inactive
- Activity [10]: inactive
- Activity [29]: 1.3%
- Activity [30]: inactive
- Activity [31]: 17.6%
- Activity [12]: inactive
- Activity [14]: inactive
- Activity [17]: inactive
- Activity [32]: Active
- Activity [33]: 14.9%
- Activity [34]: Active
- Activity [35]: inactive
- Activity [36]: inactive
- Activity [37]: Active
- Activity [38]: inactive
- Activity [39]: inactive
- Activity [40]: inactive
- Activity [41]: inactive
- Activity [42]: inactive
